Results: ChEMBL document CHEMBL1134962, “Facilely accessible multidrug resistance modulator derived from sucrose” (2002)

Assays:
Format in all cases: functional, Homo sapiens
[1] = system: KB; test: Percentage inhibition of growth against KB-C2 cells in the presence of colchicine(0.1 ug/mL) was determined when administered at 3 ug/mL
Summary of the method: (§1)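 Multidrug-resistant KB-C2 cells were selected from KB-3-1 and kept in colchicine-containing RPMI 1640 with glutamine, kanamycin and 10% newborn calf serum. 10,000 cells per well were preincubated 24 h at 37 °C in 5% CO2. Colchicine plus the test sample were added together and incubated 48 h. Growth was read by MTT (3 h), with the formazan extracted in DMSO.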

[2] = system: KB; test: Percentage inhibition of growth against KB-C2 cells in the presence of colchicine(0.1 ug/mL) was determined when administered at 10 ug/mL; summary of the method: as §1
[3] = system: KB 3-1; test: Cytotoxicity against KB-3-1 cells was determined when administered at 10 ug/mL
Summary of the method: (§2)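 Parental KB-3-1 cells grown in RPMI 1640 with glutamine, kanamycin and 10% newborn calf serum. 10,000 cells per well were preincubated 24 h at 37 °C in 5% CO2. The test sample was then added alone and incubated 48 h. MTT was added for 3 h, and the formazan was extracted with DMSO before the colorimetric read.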

[4] = system: KB 3-1; test: Cytotoxicity against KB-3-1 cells was determined when administered at 1 ug/mL; summary of the method: as §2
[5] = system: KB; test: Percentage inhibition of growth against KB-C2 cells in the presence of colchicine(0.1 ug/mL) was determined when administered at 1 ug/mL; summary of the method: as §1
[6] = system: KB 3-1; test: Cytotoxicity against KB-3-1 cells was determined when administered at 3 ug/mL; summary of the method: as §2
[7] = system: KB; test: Percentage inhibition of growth against KB-C2 cells in the presence of colchicine (0.1 ug/mL) was determined when administered at 3 ug/mL; summary of the method: as §1

CC(C)CC(=O)OC[C@H]1O[C@H](O[C@]2(COC(=O)CC(C)C)O[C@H](COC(=O)CC(C)C)[C@@H](OC(=O)CC(C)C)[C@@H]2OC(=O)CC(C)C)[C@H](OC(=O)CC(C)C)[C@@H](O)[C@@H]1O
Growth inhibition [1]: 60% | Growth inhibition [2]: 92% | Growth inhibition [3]: 93% | Growth inhibition [4]: 18% | Growth inhibition [5]: 23% | Growth inhibition [6]: 16%

CC(C)CC(=O)OC[C@H]1O[C@@](COC(=O)CC(C)C)(O[C@H]2O[C@H](CO)[C@@H](OC(=O)CC(C)C)[C@H](O)[C@H]2OC(=O)CC(C)C)[C@@H](OC(=O)CC(C)C)[C@@H]1OC(=O)CC(C)C
Growth inhibition [1]: 79% | Growth inhibition [2]: 88% | Growth inhibition [3]: 40% | Growth inhibition [4]: 2% | Growth inhibition [5]: 39% | Growth inhibition [6]: 10%

CC(C)CC(=O)OC[C@H]1O[C@@](COC(=O)CC(C)C)(O[C@H]2O[C@H](CO)[C@@H](O)[C@H](O)[C@H]2OC(=O)CC(C)C)[C@@H](OC(=O)CC(C)C)[C@@H]1OC(=O)CC(C)C
Growth inhibition [1]: 76% | Growth inhibition [2]: 93% | Growth inhibition [3]: 92% | Growth inhibition [4]: 10% | Growth inhibition [5]: 40% | Growth inhibition [6]: 21%

CC(C)CC(=O)OC[C@H]1O[C@@](COC(=O)CC(C)C)(O[C@H]2O[C@H](CO)[C@@H](O)[C@H](OC(=O)CC(C)C)[C@H]2OC(=O)CC(C)C)[C@@H](OC(=O)CC(C)C)[C@@H]1OC(=O)CC(C)C
Growth inhibition [1]: 53% | Growth inhibition [2]: 94% | Growth inhibition [3]: 66% | Growth inhibition [4]: 6% | Growth inhibition [5]: 18% | Growth inhibition [6]: 16%

CC(C)CC(=O)OC[C@H]1O[C@@](COC(=O)CC(C)C)(O[C@H]2O[C@H](COC(=O)CC(C)C)[C@@H](OC(=O)CC(C)C)C(OC(=O)CC(C)C)[C@H]2OC(=O)CC(C)C)[C@@H](OC(=O)CC(C)C)[C@@H]1OC(=O)CC(C)C (stereo partly specified)
Growth inhibition [1]: 12% | Growth inhibition [2]: 24% | Growth inhibition [3]: 25% | Growth inhibition [4]: 10% | Growth inhibition [5]: 4% | Growth inhibition [6]: 15%

CC(C)CC(=O)O[C@@H]1[C@@H](OC(=O)CC(C)C)[C@@H](O[C@]2(CO)O[C@H](CO)[C@@H](OC(=O)CC(C)C)[C@@H]2OC(=O)CC(C)C)O[C@H](CO)[C@H]1OC(=O)CC(C)C
Growth inhibition [2]: 97% | Growth inhibition [7]: 92% | Growth inhibition [3]: 98% | Growth inhibition [4]: 9% | Growth inhibition [5]: 65% | Growth inhibition [6]: 8%
